Series [1] concerns the target T1, Tumour suppressor p53/oncoprotein Mdm2 (Homo sapiens, UniProt Q00987). The series is described as follows: Inhibition of p53-MDM2 (unknown origin) interaction using 0.2% BSA buffer after 1 hr by HTRF assay. Format: protein assay.
In series [2] the target is T1, Tumour suppressor p53/oncoprotein Mdm2. The series is described as follows: Inhibition of p53-MDM2 (unknown origin) interaction using 0.02% BSA buffer after 1 hr by HTRF assay. In kind it is protein assay. In general terms: TR-FRET usually uses a lanthanide donor and a delayed reading to cut background.
A short description of series [3]: Antiproliferative activity against wild-type p53 expressing human HCT116 cells assessed as inhibition of cell proliferation by MTT assay. In kind it is functional, cell-based. Conditions: HCT-116. (In general: Formazan colour is commonly taken as a measure of viable cells.)
The subject of a further series is MDA-MB-435. Put plainly: Antiproliferative activity against p53 mutant expressing human MDA-MB-435 cells assessed as inhibition of cell proliferation by MTT assay. Format: functional, cell-based.
Another series concerns RKO. Put plainly: Antiproliferative activity against wild-type p53 expressing human RKO cells assessed as inhibition of cell proliferation by MTT assay. Format: functional, cell-based.
A further series relates to SW480. The series is described as follows: Antiproliferative activity against p53 mutant expressing human SW480 cells assessed as inhibition of cell proliferation by MTT assay. In kind it is functional, cell-based.
Series [4] can be described thus: Apparent terminal half life in C57 mouse at 5 mg/kg, iv. Format: ADME, organism-based. On the set-up: dose 5 mg/kg, route intravenous. The note with it: in vivo, read-out: betat1/2(app) (converted). In short, it runs like this:
(§1)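 Male C57 mice received a single dose, given orally or intravenously in separate arms. Plasma pharmacokinetic parameters were derived from the resulting concentration–time data and reported as means.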

Series [5] in a line: Cmax in C57 mouse at 50 mg/kg, po. Format: ADME, organism-based. The note with it: in vivo. On the set-up: dose 50 mg/kg, route oral. In short, it runs like this:
as §1

Series [6] is described as follows: Total plasma clearance in C57 mouse at 5 mg/kg, iv. In kind it is ADME, organism-based. On the set-up: dose 5 mg/kg, route intravenous. The method, boiled down: as §1
Series [7] can be described thus: Oral bioavailability in C57 mouse at 50 mg/kg. Conditions: in vivo. Format: ADME, organism-based. In short, it runs like this: as §1
Series [8] in a line: Cmax in C57 mouse at 25 mg/kg, po. Conditions: in vivo. Format: ADME, organism-based. On the set-up: dose 25 mg/kg, route oral. The method, boiled down: as §1
The nature of series [9]: Oral bioavailability in C57 mouse at 25 mg/kg. Format: ADME, organism-based. The note with it: in vivo. In short, it runs like this:
as §1

The values that follow come from ChEMBL document CHEMBL3352737, “Discovery of potent and selective spiroindolinone MDM2 inhibitor, RO8994, for cancer therapy” (Bioorg Med Chem, 2014).

The IC50 is the concentration at which inhibition is half-maximal. By Cmax is commonly meant the peak of the concentration-time curve. The term clearance denotes the volume of plasma or blood freed of the substance per unit of time. By bioavailability is commonly meant dose-corrected exposure relative to a reference, in per cent. Read a high bioavailability as much systemic uptake.

T1 sequence (P04637 whole entry): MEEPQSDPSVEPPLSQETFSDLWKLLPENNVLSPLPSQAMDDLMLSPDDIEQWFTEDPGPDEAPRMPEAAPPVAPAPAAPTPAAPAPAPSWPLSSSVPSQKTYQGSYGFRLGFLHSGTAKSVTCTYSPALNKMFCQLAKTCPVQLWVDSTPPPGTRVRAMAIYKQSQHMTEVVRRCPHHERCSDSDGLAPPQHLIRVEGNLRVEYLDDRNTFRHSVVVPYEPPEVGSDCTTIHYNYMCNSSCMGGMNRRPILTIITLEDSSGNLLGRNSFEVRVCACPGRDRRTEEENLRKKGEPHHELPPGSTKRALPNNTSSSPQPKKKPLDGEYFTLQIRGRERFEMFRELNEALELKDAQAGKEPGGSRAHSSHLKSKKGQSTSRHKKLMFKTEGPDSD
T1 sequence (Q00987 whole entry): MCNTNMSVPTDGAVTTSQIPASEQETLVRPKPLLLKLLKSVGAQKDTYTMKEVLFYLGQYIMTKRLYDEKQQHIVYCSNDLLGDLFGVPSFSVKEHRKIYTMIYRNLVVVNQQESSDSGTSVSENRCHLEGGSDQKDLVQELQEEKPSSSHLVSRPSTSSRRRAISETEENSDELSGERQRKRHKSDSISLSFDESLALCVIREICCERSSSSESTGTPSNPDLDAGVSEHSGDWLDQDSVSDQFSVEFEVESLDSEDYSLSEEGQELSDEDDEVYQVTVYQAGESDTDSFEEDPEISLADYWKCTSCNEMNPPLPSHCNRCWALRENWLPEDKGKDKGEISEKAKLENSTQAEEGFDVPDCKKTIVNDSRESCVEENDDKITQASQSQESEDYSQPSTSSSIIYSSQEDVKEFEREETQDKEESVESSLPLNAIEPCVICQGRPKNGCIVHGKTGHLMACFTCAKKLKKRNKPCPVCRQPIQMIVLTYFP

`COc1cc(NC(=O)[C@H]2N[C@H](CC(C)(C)C)[C@]3(C(=O)Nc4cc(Cl)ccc43)[C@@H]2c2cccc(Cl)c2F)ccc1C(=O)O`: the IC50 in [1] was 3740 nM; in [2], 3090 nM.

In the case of `COc1cc(NC(=O)[C@@H]2N[C@@H](CC(C)(C)C)[C@@]3(C(=O)Nc4cc(Cl)ccc43)[C@H]2c2cccc(Cl)c2F)ccc1C(=O)O`, the IC50 in series [3] worked out at 50 nM; in the series with MDA-MB-435, 11500 nM; in the series with RKO, 240 nM; in the series with SW480 it was 14400 nM.

For `CC(=O)N1CCCC([C@]2(Cc3cccc(Cl)c3)C(=O)Nc3cc(Cl)ccc32)C1` (stereo partly specified), half-maximal inhibition in series [1] (IC50) required 3900 nM.

As to `COc1cc(C(N)=O)ccc1NC(=O)[C@@H]1N[C@@H](CC(C)(C)C)[C@@]2(C(=O)Nc3c2ccc(Cl)c3F)[C@H]1c1cccc(Cl)c1F` (racemic), the IC50 in [3] amounted to 670 nM; in series [1], 18 nM; with MDA-MB-435, 9400 nM; with RKO, 1080 nM; in [2] it was 15 nM; in the series on SW480, 7500 nM.

Regarding `CC(C)(C)C[C@@H]1N[C@@H](C(=O)Nc2ccc(OCCO)cc2)[C@H](c2cccc(Cl)c2F)[C@]12C(=O)Nc1cc(Cl)ccc12`, the IC50 in series [3] was 180 nM; in [1] it was 8 nM; with MDA-MB-435, 10800 nM; in the series with RKO it was 280 nM; with SW480 it was 11300 nM.

Regarding `CC(C)(C)C[C@@H]1N[C@@H](C(=O)Nc2ccc(C(N)=O)cc2F)[C@H](c2cccc(Cl)c2F)[C@]12C(=O)Nc1cc(Cl)ccc12`, the IC50 in series [3] stood at 120 nM; in [1], 7 nM; with MDA-MB-435 it was 10000 nM; in the series on RKO, 220 nM; in [2] it was 7 nM; in the series on SW480, 7100 nM. For the same compound, the half-life in [4] was 15.3 h. The compound further yielded a Cmax in series [5] of 13100 ng/mL. In series [6], this compound yielded a clearance of 3.4 mL/min/kg. The bioavailability in series [7] is 75%.

Regarding `CC(C)(C)C[C@@H]1N[C@@H](C(=O)Nc2ccc(C(N)=O)cc2)[C@H](c2cccc(Cl)c2F)[C@]12C(=O)Nc1cc(Cl)c(F)cc12`, the IC50 in series [3] was found to be 180 nM; with MDA-MB-435, 10900 nM; with RKO, 430 nM; in the series with SW480 it was 15200 nM. In addition, the half-life in series [4] is 8.8 h. Further, the Cmax in series [5] amounted to 8700 ng/mL. In series [6], this compound had a clearance of 2.6 mL/min/kg. In series [7], the bioavailability amounted to 45%.

Regarding `CC(C)(C)C[C@@H]1N[C@@H](C(=O)Nc2ccc(C(N)=O)cc2)[C@H](c2cccc(Cl)c2F)[C@]12C(=O)Nc1cc(Cl)ccc12`, the concentration for half-maximal inhibition (IC50) in [3] was determined as 70 nM; in [1] it was 5 nM; in the series on MDA-MB-435 it was 11600 nM; with RKO, 150 nM; in [2], 5 nM; in the series on SW480, 14300 nM. For the same compound, in series [4], the half-life was 10.4 h. Further, in series [5], the Cmax amounted to 8300 ng/mL. The clearance in series [6] is 3.5 mL/min/kg. The compound also registered a bioavailability in [7] of 63%.

For `COc1cc(OCCO)ccc1NC(=O)[C@@H]1N[C@@H](CC(C)(C)C)[C@@]2(C(=O)Nc3cc(Cl)ccc32)[C@H]1c1cccc(Cl)c1F`, the IC50 worked out at 8 nM in series [3], 9500 nM in the series with MDA-MB-435, 16 nM in the series with RKO and 4450 nM in the series on SW480. The half-life in series [4] is 6.6 h. The same compound had a Cmax in series [8] of 4300 ng/mL. Further, the clearance in [6] was 6.7 mL/min/kg. Besides, the bioavailability in series [9] was 55%.

With `COc1cc(NC(=O)[C@@H]2N[C@@H](CC(C)(C)C)[C@@]3(C(=O)Nc4cc(Cl)ccc43)[C@H]2c2cccc(Cl)c2F)ccc1C(N)=O`, the IC50 is 80 nM in [3], 6920 nM in the series with MDA-MB-435, 90 nM in the series on RKO and 3960 nM in the series with SW480.

`COc1cc(C(N)=O)ccc1NC(=O)[C@@H]1N[C@@H](CC(C)(C)C)[C@@]2(C(=O)Nc3cc(Cl)cc(F)c32)[C@H]1c1cccc(Cl)c1F`: the IC50 was 120 nM in [3]; 6 nM in series [1]; 12000 nM in the series on MDA-MB-435; 80 nM in the series on RKO; 10500 nM with SW480.

Turning to `COc1cc(C(=O)O)ccc1NC(=O)[C@@H]1N[C@@H](CC(C)(C)C)[C@@]2(C(=O)Nc3cc(Cl)ccc32)[C@H]1c1cccc(Cl)c1F`, the IC50 worked out at 10 nM in [3], 12100 nM in the series on MDA-MB-435, 20 nM in the series with RKO and 9800 nM with SW480. Besides, the half-life in series [4] is 11.1 h. Moreover, in [8], the Cmax was found to be 800 ng/mL. Moreover, the clearance in [6] came out at 34.6 mL/min/kg. In series [9], this compound yielded a bioavailability of 21%.
